How the values were obtained:
[1] = test system: Cx43-hemichannels in primary bovine corneal endothelial cells (BCECs); settings: cited from earlier work
Cx43-hemichannels = settings: cited from earlier work; for effect on Cx43-hemichannel inhibition by high [Ca2+]i: 1 μM [Ca2+]i
Cx43 gap junctions = settings: cited from earlier work
[2] = test system: Cx43-hemichannels in HeLa cells overexpressing Cx43; assay: Whole-cell patch clamp recording of unitary Cx43-hemichannel currents; format: cell-based, human; settings: peptide 100 μM via patch pipette
[3] = test system: native HeLa cells, which lack endogenous Cx43 expression; assay: Whole-cell patch clamp recording in native HeLa cells; format: cell-based, human; settings: peptide 100 μM; voltage steps -30 to +60 mV; Supplementary Fig. 1
Procedure, shortened: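 Whole-cell patch clamp was done on untransfected HeLa cells. The CsCl/EGTA/TEA pipette solution (pH 7.2) was set to 1 µM free Ca2+ and delivered test peptide (100 µM). Steps ran from −30 to +60 mV for 30 s, acquired at 4 kHz and filtered at 1 kHz.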

Cx43^M242 hemichannels = assay: ATP release from HeLa cells transiently expressing CT-truncated Cx43^M242; format: cell-based, human; settings: peptide 100 μM; Fig. 6b
Procedure, shortened: (§1)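 HeLa cells were transiently transfected with the truncated Cx43 construct; empty-vector-transfected cells gave background release. Cells were triggered with 2 µM A23187 while exposed to vehicle or TAT-linked test peptides (100 µM). Extracellular ATP was measured by luciferin–luciferase and normalised to baseline from separate cultures in standard HBSS-HEPES. At least four independent measurements.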

[4] = test system: Cx43^ΔGap19M242-based hemichannels; assay: ATP release from HeLa cells transiently expressing Cx43^ΔGap19M242; format: cell-based, human; settings: peptide 100 μM; 2 μM A23187; n = 4; Fig. 7a
Procedure, shortened: as §1

Cc1ccc2c(c1)C(=O)C1(O)CCN(c3ccccc3)C1=N2 (single isomer, unassigned; (-)) [(−)-blebbistatin]
effect on thrombin-induced inhibition of Cx43-hemichannels in BCECs ([1]; thrombin-treated BCECs): could be alleviated | effect on Cx43-hemichannel inhibition by high [Ca2+]i (Cx43-hemichannels): prevented the Cx43-hemichannel inhibition by high [Ca^2+]i

Gap19: nine amino acid sequence of L2, selective Cx43-hemichannel inhibitor (KQIEIKKFK; UniProt P17302 128-136, looked up, fragment)
effect on Cx43 gap junctions (Cx43 gap junctions): not affecting Cx43 gap junctions | effect on opening of Cx43-hemichannels (Cx43-hemichannels): inhibit the opening of Cx43-hemichannels

SPTAPLSPMSPPG [SH3]
membrane charge transfer (Qm) summary at 1 μM [Ca2+]i ([2]; current traces integrated over time, Fig. 4j): remove hemichannel inhibition | effect on hemichannel opening activity at 50 nM [Ca2+]i ([2]; voltage steps -30 to +60 mV, 30 s, Fig. 4b, c): did not affect | effect on inhibition of Cx43-hemichannel currents by 1 μM [Ca2+]i ([2]; voltage steps -30 to +60 mV, 30 s, Fig. 4g-i): completely prevented the inhibition | unitary current activity in native HeLa cells at 1 μM [Ca2+]i [3]: did not elicit any changes

YGRKKRRORRRDGANVDMHLKQTFTKKFKYGTFFHGK [TAT-L2]
effect of TAT-L2 pre-treatment on the active area in BCECs ([1]; pre-treatment of BCECs): severely reduced | effect on Cx43 gap junctions (Cx43 gap junctions): but not Cx43 gap junctions | effect on opening of Cx43-hemichannels (Cx43-hemichannels): inhibited the opening of Cx43-hemichannels

YGRKKRRQRRRSRPRPDDLFI [TAT-CT9]
restoration of the thrombin-reduced active area in BCECs ([1]; thrombin-treated BCECs): could restore the thrombin-reduced active area | restoration of ATP release of Cx43^M242 hemichannels in response to 2 μM A23187 (Cx43^M242 hemichannels): can restore the activity | effect on Cx43-hemichannel inhibition by high [Ca2+]i (Cx43-hemichannels): prevented the Cx43-hemichannel inhibition by high [Ca^2+]i | restoration of the activity of Cx43^M239-based hemichannels (Cx43-hemichannels; cell-permeant synthetic peptide): can be restored

YGRKKRRQRRRSSPTAPLSPMSPPG [TAT-SH3]
restoration of ATP release through Cx43^ΔGap19M242-based hemichannels [4]: could not be restored | restoration of ATP release of Cx43^M242 hemichannels in response to 2 μM A23187 (Cx43^M242 hemichannels): restored the ATP release properties

thrombin
effect of thrombin pre-treatment on the active area in BCECs ([1]; pre-treatment of BCECs): strongly reduced

Reference: article PMC6318120 (Cellular and molecular life sciences : CMLS, 2017)
